Key:
[1] = system: Canis familiaris; assay: Tested for percent increase in coronary sinus partial pressure of oxygen (PO2) in open chest anesthetized dog at intravenous dosage of 0.10 mg/kg; format: functional, Canis lupus familiaris; conditions: dose 0.1 mg/kg
[2] = system: Canis familiaris; assay: Total time in minutes elapsed from the initiation of the change until return to the pretest value of blood pressure in coronary sinus of anesthetized dog at intravenous dosage of 0.1 mg/kg; format: functional, Canis lupus familiaris
[3] = Lethal dose in mice after intraperitoneal administration; format: toxicity, organism-based; conditions: mouse, in vivo, ip
Summary of the method: (§1)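 Male and female mice, three per dose group, were given the compound by the stated route in increments of 0.5 log doses. The LD50 was estimated as an approximate value.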

[4] = Lethal dose in mice after peroral administration; format: toxicity, organism-based; conditions: mouse, in vivo, po; summary of the method: as §1
[5] = system: Canis familiaris; assay: Tested for the percent increase in aortic blood pressure (BP) in open chest anesthetized dog at intravenous dosage of 0.10 mg/kg; format: functional, Canis lupus familiaris, Artery; conditions: dose 0.1 mg/kg
Summary of the method: (§2)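 Open-chest anesthetized dogs, compound given iv at the stated dose. Aortic blood pressure is reported as the change from the control (pre-dose) value. Other set-up follows the group's earlier cardiovascular protocol.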

[6] = system: Canis familiaris; assay: Total time in minutes elapsed from the initiation of the change until return to the pretest value of oxygen partial pressure in coronary sinus of anesthetized dog at intravenous dosage of 0.1 mg/kg; format: functional, Canis lupus familiaris
[7] = system: Canis familiaris; assay: Total time in minutes elapsed from the initiation of the change until return to the pretest value of heart rate in coronary sinus of anesthetized dog at intravenous dosage of 0.1 mg/kg; format: functional, Canis lupus familiaris
[8] = system: Canis familiaris; assay: tested for the percent increase in heart rate (HR) in open chest anesthetized dog at intravenous dosage of 0.10 mg/kg; format: functional, Canis lupus familiaris; conditions: dose 0.1 mg/kg
[9] = system: Canis familiaris; assay: Total time in minutes elapsed from the initiation of the change until return to the pretest value of blood pressure in coronary sinus of anesthetized dog at intravenous dosage of 0.01 mg/kg; format: functional, Canis lupus familiaris
[10] = system: Canis familiaris; assay: Tested for the percent increase in coronary sinus partial pressure of oxygen (PO2) in open chest anesthetized dog at intravenous dosage of 0.10 mg/kg; format: functional, Canis lupus familiaris; conditions: dose 0.1 mg/kg
[11] = system: Canis familiaris; assay: Total time in minutes elapsed from the initiation of the change until return to the pretest value of oxygen partial pressure in coronary sinus of anesthetized dog at intravenous dosage of 0.01 mg/kg; format: functional, Canis lupus familiaris
[12] = system: Canis familiaris; assay: Total time in minutes elapsed from the initiation of the change until return to the pretest value of heart rate in coronary sinus of anesthetized dog at intravenous dosage of 0.01 mg/kg; format: functional, Canis lupus familiaris
[13] = system: Canis familiaris; assay: Tested for percent increase in coronary sinus partial pressure of oxygen (PO2) in open chest anesthetized dog at intravenous dosage of 0.01 mg/kg; format: functional, Canis lupus familiaris
[14] = system: Canis familiaris; assay: Tested for the percent increase in aortic blood pressure (BP) in open chest anesthetized dog at intravenous dosage of 0.01 mg/kg; format: functional, Canis lupus familiaris, Artery; summary of the method: as §2
[15] = system: Canis familiaris; assay: Total time in minutes elapsed from the initiation of the change until return to the pretest value of oxygen partial pressure in coronary sinus of anesthetized dog at intravenous dosage of 0.001 mg/kg; format: functional, Canis lupus familiaris
[16] = system: Canis familiaris; assay: Total time in minutes elapsed from the initiation of the change until return to the pretest value of heart rate in coronary sinus of anesthetized dog at intravenous dosage of 0.001 mg/kg; format: functional, Canis lupus familiaris
[17] = system: Canis familiaris; assay: Total time in minutes elapsed from the initiation of the change until return to the pretest value of blood pressure in coronary sinus of anesthetized dog at intravenous dosage of 0.001 mg/kg; format: functional, Canis lupus familiaris
[18] = system: Canis familiaris; assay: Tested for percent increase in coronary sinus partial pressure of oxygen (PO2) in open chest anesthetized dog at intravenous dosage of 0.001 mg/kg; format: functional, Canis lupus familiaris
[19] = system: Canis familiaris; assay: Tested for the percent increase in aortic blood pressure (BP) in open chest anesthetized dog at intravenous dosage of 0.001 mg/kg; format: functional, Canis lupus familiaris, Artery; summary of the method: as §2
[20] = system: Canis familiaris; assay: Tested for the percent increase in aortic blood pressure (BP) in open chest anesthetized dog at intravenous dosage of 1.00 mg/kg; format: functional, Canis lupus familiaris, Artery; summary of the method: as §2
[21] = system: Canis familiaris; assay: Tested for the percent increase in coronary sinus partial pressure of oxygen (PO2) in open chest anesthetized dog at intravenous dosage of 1.00 mg/kg; format: functional, Canis lupus familiaris
[22] = system: Canis familiaris; assay: Total time in minutes elapsed from the initiation of the change until return to the pretest value of heart rate in coronary sinus of anesthetized dog at intravenous dosage of 1 mg/kg; format: functional, Canis lupus familiaris
[23] = system: Canis familiaris; assay: Total time in minutes elapsed from the initiation of the change until return to the pretest value of oxygen partial pressure in coronary sinus of anesthetized dog at intravenous dosage of 0.10 mg/kg; format: functional, Canis lupus familiaris; conditions: dose 0.1 mg/kg
[24] = system: Canis familiaris; assay: Total time in minutes elapsed from the initiation of the change until return to the pretest value of blood pressure in coronary sinus of anesthetized dog at intravenous dosage of 1 mg/kg; format: functional, Canis lupus familiaris
[25] = system: Canis familiaris; assay: Total time in minutes elapsed from the initiation of the change until return to the pretest value of oxygen partial pressure in coronary sinus of anesthetized dog at intravenous dosage of 1 mg/kg; format: functional, Canis lupus familiaris
Summary of the method: (§3)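 Open-chest anesthetized dogs given compound by intravenous injection. Coronary sinus PO2 was monitored, and duration was the total time in minutes from the onset of the change until return to the pretest value.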

[26] = system: Canis familiaris; assay: tested for percent increase in coronary sinus partial pressure of oxygen (PO2) in open chest anesthetized dog at intravenous dosage of 0.10 mg/kg; format: functional, Canis lupus familiaris; conditions: dose 0.1 mg/kg
[27] = system: Canis familiaris; assay: tested for percent increase in coronary sinus partial pressure of oxygen (PO2) in open chest anesthetized dog at intravenous dosage of 9.00 mg/kg; format: functional, Canis lupus familiaris
[28] = system: Canis familiaris; assay: Total time in minutes elapsed from the initiation of the change until return to the pretest value of heart rate in coronary sinus of anesthetized dog at intravenous dosage of 9 mg/kg; format: functional, Canis lupus familiaris
[29] = system: Canis familiaris; assay: tested for the percent increase in aortic blood pressure (BP) in open chest anesthetized dog at intravenous dosage of 9.00 mg/kg; format: functional, Canis lupus familiaris, Artery
Summary of the method: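 Open-chest anesthetized dogs received intravenous doses. Aortic blood pressure was recorded as the change from control.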

[30] = system: Canis familiaris; assay: Total time in minutes elapsed from the initiation of the change until return to the pretest value of blood pressure in coronary sinus of anesthetized dog at intravenous dosage of 9 mg/kg; format: functional, Canis lupus familiaris
[31] = system: Canis familiaris; assay: Total time in minutes elapsed from the initiation of the change until return to the pretest value of oxygen partial pressure in coronary sinus of anesthetized dog at intravenous dosage of 9 mg/kg; format: functional, Canis lupus familiaris; summary of the method: as §3
[32] = system: Canis familiaris; assay: Tested for percent increase in coronary sinus partial pressure of oxygen (PO2) in open chest anesthetized dog at intravenous dosage of 1.00 mg/kg; format: functional, Canis lupus familiaris
[33] = system: Canis familiaris; assay: Total time in minutes elapsed from the initiation of the change until return to the pretest value of blood pressure in coronary sinus of anesthetized dog at intravenous dosage of 5 mg/kg; format: functional, Canis lupus familiaris
[34] = system: Canis familiaris; assay: Tested for the percent increase in coronary sinus partial pressure of oxygen (PO2) in open chest anesthetized dog at intravenous dosage of 5.00 mg/kg; format: functional, Canis lupus familiaris
[35] = system: Canis familiaris; assay: Total time in minutes elapsed from the initiation of the change until return to the pretest value of oxygen partial pressure in coronary sinus of anesthetized dog at intravenous dosage of 5 mg/kg; format: functional, Canis lupus familiaris; summary of the method: as §3
[36] = system: Canis familiaris; assay: Total time in minutes elapsed from the initiation of the change until return to the pretest value of heart rate in coronary sinus of anesthetized dog at intravenous dosage of 5 mg/kg; format: functional, Canis lupus familiaris
[37] = system: Canis familiaris; assay: Total time in minutes elapsed from the initiation of the change until return to the pretest value of blood pressure in coronary sinus of anesthetized dog at intravenous dosage of 0.10 mg/kg; format: functional, Canis lupus familiaris; conditions: dose 0.1 mg/kg
Summary of the method: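 Open-chest anesthetized dogs were given the compound intravenously. Duration is the total minutes from the start of the change until return to the pretest value. Blood pressure was recorded as change from control.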

Nc1ncnc2c1ncn2[C@@H]1O[C@H](C(=O)NC2CCCC2)[C@@H](O)[C@H]1O
PO2 [1]: 83% | Duration [2]: 120 min | LD50 [3]: 200 mg/kg | LD50 [4]: 200 mg/kg | BP [5]: 12% | Duration [6]: 120 min | Duration [7]: 120 min | HR [8]: 25%

CONC(=O)[C@H]1O[C@@H](n2cnc3c(N)ncnc32)[C@H](O)[C@@H]1O
Duration [9]: 41 min | PO2 [10]: 143% | Duration [2]: 90 min | LD50 [3]: 20 mg/kg | Duration [11]: 60 min | LD50 [4]: 50 mg/kg | Duration [12]: 60 min | PO2 [13]: 157% | BP [5]: 39% | Duration [6]: 90 min | Duration [7]: 10 min | HR [8]: 2% | BP [14]: 9%

CNC(=O)[C@H]1O[C@@H](n2cnc3c(N)ncnc32)[C@H](O)[C@@H]1O
Duration [9]: 60 min | PO2 [10]: 215% | Duration [2]: 240 min | LD50 [3]: 5 mg/kg | Duration [11]: 14 min | LD50 [4]: 20 mg/kg | Duration [12]: 240 min | PO2 [13]: 105% | Duration [6]: 240 min

CCNC(=O)[C@H]1OC(n2cnc3c(N)[n+]([O-])cnc32)[C@H](O)[C@@H]1O (some centres not stated)
Duration [15]: 120 min | Duration [16]: 120 min | Duration [17]: 120 min | PO2 [18]: 37% | BP [19]: 27 mmHg

C=C(C)CNC(=O)[C@H]1OC(n2cnc3c(N)ncnc32)[C@H](O)[C@@H]1O (some centres not stated)
PO2 [1]: 38% | Duration [2]: 15 min | LD50 [3]: 500 mg/kg | LD50 [4]: > 1000 mg/kg | BP [5]: 1% | Duration [6]: 60 min | Duration [7]: 60 min | HR [8]: 19%

CCCONC(=O)[C@H]1OC(n2cnc3c(N)ncnc32)[C@H](O)[C@@H]1O (some centres not stated)
PO2 [1]: 52% | Duration [2]: 13 min | LD50 [3]: 200 mg/kg | LD50 [4]: > 1000 mg/kg | BP [5]: 1% | Duration [6]: 60 min | Duration [7]: 3 min | HR [8]: 6%

CCOCCNC(=O)[C@H]1OC(n2cnc3c(N)ncnc32)[C@H](O)[C@@H]1O (some centres not stated)
BP [20]: 15% | Duration [2]: 1 min | LD50 [3]: 50 mg/kg | PO2 [21]: 135% | LD50 [4]: > 1000 mg/kg | Duration [22]: 120 min | Duration [12]: 0 min | Duration [23]: 6 min | BP [14]: 8% | Duration [24]: 120 min | Duration [25]: 120 min

CCCCNC(=O)[C@H]1OC(n2cnc3c(N)ncnc32)[C@H](O)[C@@H]1O (some centres not stated)
Duration [2]: 40 min | BP [5]: 5% | Duration [6]: 30 min | Duration [7]: 40 min | HR [8]: 16% | PO2 [26]: 30%

Nc1ncnc2c1ncn2C1O[C@H](C(=O)NCC(O)COc2cccc3ccccc23)[C@@H](O)[C@H]1O (some centres not stated)
PO2 [27]: 152% | LD50 [3]: > 300 mg/kg | Duration [28]: 12 min | LD50 [4]: > 300 mg/kg | BP [29]: 8 mmHg | Duration [30]: 7 min | Duration [31]: 18 min

C#CCNC(=O)[C@H]1OC(n2cnc3c(N)ncnc32)[C@H](O)[C@@H]1O (some centres not stated)
BP [20]: 40% | PO2 [1]: 50% | Duration [2]: 70 min | LD50 [3]: 200 mg/kg | PO2 [21]: 133% | LD50 [4]: > 1000 mg/kg | Duration [22]: 82 min | BP [5]: 5% | Duration [6]: 70 min | Duration [7]: 60 min | HR [8]: 13% | Duration [24]: 180 min | Duration [25]: 180 min

Nc1c2ncn(C3O[C@H](C(=O)NC4CC4)[C@@H](O)[C@H]3O)c2nc[n+]1[O-] (some centres not stated)
Duration [9]: 60 min | Duration [16]: 60 min | Duration [11]: 75 min | PO2 [13]: 66% | BP [14]: 15%

Nc1ncnc2c1ncn2C1O[C@H](C(=O)NCCc2ccccc2)[C@@H](O)[C@H]1O (some centres not stated)
PO2 [32]: 9% | BP [20]: 11% | LD50 [3]: 500 mg/kg | Duration [33]: 60 min | PO2 [34]: 44% | LD50 [4]: > 1000 mg/kg | Duration [35]: 60 min | Duration [22]: 18 min | Duration [36]: 6 min | Duration [24]: 1 min | Duration [25]: 25 min

Nc1ncnc2c1ncn2C1O[C@H](C(=O)NCCO)[C@@H](O)[C@H]1O (some centres not stated)
Duration [9]: 90 min | PO2 [10]: 163% | LD50 [3]: 2 mg/kg | Duration [37]: 240 min | Duration [11]: 90 min | LD50 [4]: 5 mg/kg | Duration [12]: 42 min | PO2 [13]: 75% | Duration [23]: 240 min | Duration [7]: 15 min

CCC(CC)NC(=O)[C@H]1OC(n2cnc3c(N)ncnc32)[C@H](O)[C@@H]1O (some centres not stated)
PO2 [1]: 28% | Duration [2]: 110 min | LD50 [3]: 50 mg/kg | LD50 [4]: > 300 mg/kg | BP [5]: 9% | Duration [6]: 110 min | Duration [7]: 110 min | HR [8]: 11%
